M1 antag – antagonists of rat M1 muscarinic receptor; B-score at 10 µM; 64,000 tested, 3.4% active; CHO-M1 cells, Fluo-4 calcium, ACh EC80 antagonist mode; active compounds read low;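 active means calcium fluorescence response, raw or row-and-column corrected B-score, differing from the plate sample mean either way at a set confidence level, mostly lower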
Target sequence (P08482 whole entry, looked up): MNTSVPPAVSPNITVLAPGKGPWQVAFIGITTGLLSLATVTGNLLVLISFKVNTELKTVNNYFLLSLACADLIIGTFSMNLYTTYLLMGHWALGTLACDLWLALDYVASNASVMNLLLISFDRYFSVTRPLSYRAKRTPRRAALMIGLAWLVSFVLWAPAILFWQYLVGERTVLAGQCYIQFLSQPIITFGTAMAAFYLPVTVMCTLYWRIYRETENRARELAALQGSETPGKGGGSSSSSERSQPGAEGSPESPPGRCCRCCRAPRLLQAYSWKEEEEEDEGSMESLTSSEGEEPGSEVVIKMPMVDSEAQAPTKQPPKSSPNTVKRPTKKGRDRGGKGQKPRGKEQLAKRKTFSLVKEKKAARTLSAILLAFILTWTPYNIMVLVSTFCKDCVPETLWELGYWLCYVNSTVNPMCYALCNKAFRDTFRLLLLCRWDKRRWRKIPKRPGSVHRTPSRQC
M1 agonist – M1 muscarinic receptor agonists, primary screen, CHO-M1 cells, Fluo-4 calcium, agonist mode; Muscarinic acetylcholine receptor M1; Fluo-4 calcium fluorescence; active compounds read high; B-score at 10 µM; 64,000 tested, 3% active; AID 626, 2007;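 active means fluorescence rise, raw or as B-score row- and column-corrected plate score, outside the 99.7% band of its plate's samples, either direction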
S1P1 ag-PAM – S1P1 agonists and agonism potentiators, primary screen, cell-based, primary and confirmation screens, CRE-bla reporter | S1P1 CRE-bla cells, forskolin, beta-lactamase FRET, potentiator mode; S1P1 agonist co-added at EC20, 2 nM; 100% = saturating reference agonist, 0% = basal | 56,000 tested, 0.57% active | Sphingosine 1-phosphate receptor 1 (Homo sapiens), P21453 | activation, % at 9.5 µM;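 active means activation above a cutoff set at the mean activation of all tested compounds plus 3 SD, cut at about 54% in these data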;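 further: forskolin at 4 µM as EC80 and the EC20 agonist is SEW2871; 100% = SEW2871 at its EC100 plus forskolin at EC80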
S1P3 agonist – human S1P3 receptor agonists, primary screen, cell-based, primary and confirmation, NFAT-BLA reporter | S1P3 NFAT-BLA reporter cells, agonism, FRET ratio; relative to 1 µM S1P, basal subtracted | activation, % at 4.5 µM | AID 373, 2006 | Sphingosine 1-phosphate receptor 3 (Homo sapiens), Q99500 | 60,000 tested, 0.1% active;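 active means activation above the screen-wide mean plus 3 SD, cut at about 4.5% in these data, passing the limit was not always enough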
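Material: Human S1P3 NFAT-BLA reporter CHO cells | Incubation: Overnight plating, 4 h compound 37 °C, 2 h substrate RT | Signal: FRET β-lactamase substrate fluorescence, excitation 405 nm, 460/535 nm emission ratio, background-subtracted | Compound: 4.5 µM final, single dose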
Jurkat viability – cytotoxicity toward Jurkat T cells, primary screen, cytotoxicity control, cell-based, Jurkat E6.1, 60K MLSMR library | Jurkat E6.1 viability, ATP luminescence, 48 h | inhibition, % at 4 µM | 56,000 tested, 1.2% active | AID 463, 2006;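 active means inhibition above the mean inhibition of all tested compounds plus 3 SD, cut at about 28% in these data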
JNK3 inh – JNK3 kinase activity inhibitors, primary screen, biochemical, human, purified enzyme | Mitogen-activated protein kinase 10 (Homo sapiens), P53779 | 60,000 tested, 0.61% active | HTS | inhibition, % at 8 µM; in the data active means inhibition above about 17%;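 further: 0% = DMSO and 100% = reference inhibitor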
M1 antag conf – rat M1 muscarinic receptor antagonists, confirmation, CHO cells, Fluo-4 calcium, duplicate | shares compounds with M1 antag | ACh EC80 antagonism; active compounds read low | 1,700 tested, 43% active | AID 677, 2007 | calcium response (max-min fluorescence) at 10 µM;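 active means calcium response below the same-plate mean of wells given acetylcholine alone at its 80%-effect dose, minus 3 SD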;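 further: raw fluorescence intensity difference in arbitrary instrument units and not normalized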
mGluR4 antag – human mGluR4 response to M1 antagonist hits, M1 allosteric modulator project, cell-based, antagonist mode, secondary assay 1; 1,700 tested, 0.9% active; CHO-mGluR4 calcium flux, Fluo-4 fluorescence, glutamate EC80; active compounds read low; shares compounds with M1 antag; fluorescence response (max-min) at 10 µM;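 active means fluorescence response below the plate's average for near-maximal glutamate wells, less 3 SD of those wells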;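 further: raw unnormalized fluorescence span taken in the window right after glutamate addition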
* = called active by the depositor; nt = not tested or not shown. Sampled rows, rich in hits. Any-hit rate of the full collection: about 7.4%.

SMILES	M1 antag	M1 agonist	S1P1 ag-PAM	S1P3 agonist	Jurkat viability	JNK3 inh	M1 antag conf	mGluR4 antag
CC1CCc2nc(NC(=O)CN3CCOCC3)sc2C1 (stereo not drawn)	-4*	0.92	2	-1	-1	1	666	198
CC(=O)Cc1nsc(NC(=O)c2cc(-c3cccc(C(F)(F)F)c3)oc2C)n1	0.086	-0.3	nt	-1	-7	-2	nt	nt
CCOc1c(C)cc2[nH]c(CCC(=O)O)nc2c1C	2.1	-0.19	1	-5	nt	-5	nt	nt
OC(COc1ccc(OCc2ccccc2)cc1)CN1CCOCC1 (stereo not drawn)	-0.9	-1.1	-12	-1	2	5	nt	nt
Cc1cc(C)c(S(=O)(=O)N2CCCCC2)c(C)c1-n1ncnn1	-0.23	1.5	3	0	0	2	nt	nt
CSc1ccc(S(=O)(=O)N2CCN(Cc3ccc4c(c3)OCO4)CC2)cc1	-2.1*	-0.16	36	-2	4	-9	440	208
Cc1cc(C2=CC(C)(c3cc(C)oc3C)Nc3nc(C(F)(F)F)nn32)c(C)o1 (stereo not drawn)	-0.095	-1.3	25	0	14	-2	nt	nt
CSc1cccc(NC(=O)CSc2nc3ccccc3o2)c1	-3.3*	-0.012	-19	-1	-2	2	577	272
CCOC(=O)N1CCN(C(=O)c2ccc3c(c2)ncn3C2CCCC2)CC1	-2.3*	1.6	-6	-1	1	-6	438	211
CCNc1nc(CC)nc2c1oc1ccccc12	-1.3	-1.1	nt	nt	nt	nt	nt	nt
O=C(COC(=O)C12CC3CC(CC(O)(C3)C1)C2)NC(=O)NCc1ccco1	-17*	-0.35	-28	-1	5	7	571*	172
CCOC(=O)CNc1c(-c2ccc(O)cc2)nc2ccccn12	-0.13	1.9	22	-1	-3	0	nt	nt
Cc1ccc(-c2nn(CC(=O)NCCN3CCOCC3)c(=O)c3ccccc23)cc1	-2.5*	1.9	9	0	0	5	657	220
COCCCNC(=O)CS(=O)(=O)Cc1nc(-c2ccccc2C)oc1C	-3*	-0.98	-13	-1	0	1	665	255
CCOC(=O)N1CCN(c2nc(C)c3c(n2)CC(C)CC3=O)CC1 (stereo not drawn)	0.038	0.17	-4	0	-5	4	nt	nt
O=C(Nc1ccc(N2CCN(C(=O)c3ccco3)CC2)c(Cl)c1)c1c(F)c(F)c(F)c(F)c1F	-0.34	2.4	nt	-2	0	4	nt	nt
COc1ccc2c(c1)Sc1ccccc1N2CCN(C)C	-8.6*	0.44	2	-1	0	-29	114*	247
COc1ccc(C2CCCN2C(=O)Nc2cccc(C(C)=O)c2)cc1OC (stereo not drawn)	-2.5*	-0.11	0	-1	3	2	620	249
O=S(=O)(NCCc1ccncc1)c1cc(Br)ccc1F	0.049	0.61	17	-1	6	1	nt	nt
O=C(CSc1nnc(NC(=O)c2ccco2)s1)NC1CCCCC1	0.39	0.00067	19	0	-1	0	nt	nt
O=C(c1ccc(S(=O)(=O)N2CCCCCC2)cc1)N1CCN(c2ccccn2)CC1	-2.1*	-0.55	4	-1	8	-4	507*	203
Cn1c(=Nc2ccc(N3CCOCC3)cc2)ccc2ccccc21	-10*	0.32	-37	0	-4	-1	289*	197
Cc1cccc(Cn2c(Sc3nc(C)cs3)nc3c2c(=O)[nH]c(=O)n3C)c1	-7.1*	-0.64	-6	0	1	5	524*	276
COc1ccc(C)cc1S(=O)(=O)N(CC(=O)O)c1ccc(F)cc1	0.028	-0.21	nt	-1	2	-5	nt	nt
CCC(=O)N(Cc1ccco1)c1nc(-c2ccccc2)cs1	-0.083	0.3	-18	0	-1	1	nt	nt
SMILES	M1 antag	M1 agonist	S1P1 ag-PAM	S1P3 agonist	Jurkat viability	JNK3 inh	M1 antag conf	mGluR4 antag
O=C(Nc1ccc(N2CCN(Cc3ccccc3)CC2)cc1)c1cccnc1	-2.6	-1	nt	0	-2	1	nt	nt
CCOCCCn1c(=N)c(C(=O)NCc2ccc3c(c2)OCO3)cc2c(=O)n3cccc(C)c3nc21	-10*	0.41	-33	-1	4	-2	91*	202
Cc1ccc(NC(=O)c2ccc3c(c2)N(CC(=O)N2CCCCC2)C(=O)C(C)(C)O3)cc1	1.1	-1.1	-11	0	5	-1	nt	nt
O=C(CN1CCN(C(=O)c2c(F)cccc2F)CC1)Nc1ccccc1F	-1.2	-0.25	15	-1	0	-2	nt	nt
Cc1nnc(SCC(=O)N2CCN(S(=O)(=O)c3ccccc3)CC2)n1Cc1ccccc1	-6.4*	-0.068	-12	0	1	-5	350*	271
COC(=O)CCC(=O)c1oc2ccc(Br)cc2c1N	-0.53	-0.1	-10	-1	12	6	nt	nt
CCOc1ccccc1COC(=O)c1cccc(-n2cnnn2)c1	-0.28	0.27	60	0	11	2	nt	nt
NC(=O)C1(N2CCCCC2)CCN(C(=O)CSc2nc(C(F)(F)F)cc(=O)[nH]2)CC1	-3.5*	-0.14	9	0	-5	0	687	203
COc1ccccc1Cc1noc(COc2cccc(C)c2C)n1	-2.7*	-1.2	nt	-1	0	5	575	247
CCOC(=O)c1cc(C)n(S(=O)(=O)c2ccc(C)cc2)c1C	-0.029	0.66	-2	-1	6	3	nt	nt
COc1ccc(NC(=O)CN(c2cc(C)cc(C)c2)S(=O)(=O)c2c(C)noc2C)cc1OC	-0.24	0.31	-21	-1	4	-3	nt	nt
Cc1cc(NC(=O)Cn2nnc3sc4c(c3c2=O)CCCC4)no1	-5*	-0.74	-15	0	-2	5	549	248
CCOC(=O)c1ccc(-n2[nH]c(-c3ccccc3)cc2=O)cc1	-17*	-0.027	nt	nt	nt	nt	691	190
Cn1c(=O)cc(SCC(=O)Nc2ccccn2)c2ccccc21	0.42	0.25	-12	-1	-10	10	nt	nt
Cc1cccc(OCCCCCNCCO)c1	0.18	1.5	-15	0	-3	5	nt	nt
CC(NC(=O)NC1CCCCC1)C(c1cccs1)N1CCOCC1 (stereo not drawn)	0.032	-0.019	0	-1	-2	-5	nt	nt
